Experimental data reported in ChEMBL document CHEMBL1921722, “In vitro and in vivo evaluation of select kahalalide F analogs with antitumor and antifungal activities” (Bioorg Med Chem, 2011).

Experiments:
Type in all cases: functional
U-251 = assay: Cytotoxicity against human U251 cells assessed as cell growth at 8 uM by sulforhodamine B assay relative to control; conditions: read-out: Activity
K562 = assay: Cytotoxicity against human K562 cells assessed as cell growth at 80 uM by sulforhodamine B assay relative to control; conditions: read-out: Activity
SR = assay: Cytotoxicity against human SR cells assessed as cell growth at 8 nM by sulforhodamine B assay relative to control; conditions: read-out: Activity
HCC 2998 = assay: Cytotoxicity against human HCC2998 cells assessed as cell growth at 8 nM by sulforhodamine B assay relative to control; conditions: read-out: Activity
SW-620 [1] = assay: Cytotoxicity against human SW620 cells assessed as cell growth at 80 uM by sulforhodamine B assay relative to control; conditions: read-out: Activity
OVCAR-3 = assay: Cytotoxicity against human OVCAR3 cells assessed as cell growth at 8 uM by sulforhodamine B assay relative to control; conditions: read-out: Activity
NCI-H522 [2] = assay: Cytotoxicity against human NCI-H522 cells assessed as cell growth at 800 nM by sulforhodamine B assay relative to control; conditions: read-out: Activity
SW-620 [3] = assay: Cytotoxicity against human SW620 cells by sulforhodamine B assay
Summary of the method: (§1)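 NCI Developmental Therapeutics Program 60-cell-line human tumor panel screen, run at NCI. A single-concentration pre-screen was followed by a five-concentration dose-response in 10-fold steps. GI50 is the concentration that reduces growth of treated cells to half that of untreated control cells. TGI is the concentration that completely halts growth.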

SK-MEL-28 = assay: Cytotoxicity against human SK-MEL-28 cells by sulforhodamine B assay; summary of the method: as §1
UACC-62 = assay: Cytotoxicity against human UACC62 cells assessed as cell growth at 80 nM by sulforhodamine B assay relative to control; conditions: read-out: Activity
BT-549 [4] = assay: Cytotoxicity against human BT549 cells by sulforhodamine B assay
Summary of the method: (§2)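 Run at NCI in the DTP 60-cell-line human tumor panel by standard procedure. Compounds were first screened at a single concentration, then tested at five tenfold-spaced concentrations. GI50 is the concentration reducing treated-cell growth to half that of untreated controls; TGI is the concentration completely halting growth.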

786-0 [5] = assay: Cytotoxicity against human 786-0 cells by sulforhodamine B assay; summary of the method: as §2
RPMI-8226 = assay: Cytotoxicity against human RPMI8226 cells assessed as cell growth at 8 nM by sulforhodamine B assay relative to control; conditions: read-out: Activity
NCI-H460 = assay: Cytotoxicity against human NCI-H460 cells assessed as cell growth at 800 nM by sulforhodamine B assay relative to control; conditions: read-out: Activity
IGROV-1 [6] = assay: Cytotoxicity against human IGROV1 cells by sulforhodamine B assay; summary of the method: as §1
NCI-H522 [7] = assay: Cytotoxicity against human NCI-H522 cells by sulforhodamine B assay; summary of the method: as §1
MDA-MB-435 = assay: Cytotoxicity against human MDA-MB-435 cells assessed as cell growth at 80 uM by sulforhodamine B assay relative to control; conditions: read-out: Activity
HT-29 = assay: Cytotoxicity against human HT-29 cells assessed as cell growth at 8 nM by sulforhodamine B assay relative to control; conditions: read-out: Activity
UO-31 = assay: Cytotoxicity against human UO31 cells assessed as cell growth at 800 nM by sulforhodamine B assay relative to control; conditions: read-out: Activity
NCI-H226 = assay: Cytotoxicity against human NCI-H226 cells assessed as cell growth at 800 nM by sulforhodamine B assay relative to control; conditions: read-out: Activity
OVCAR-8 = assay: Cytotoxicity against human OVCAR8 cells by sulforhodamine B assay
Summary of the method: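 NCI Developmental Therapeutics Program 60-cell-line human tumor panel, standard procedure. Single-concentration prescreen first; active compounds then tested at five concentrations. GI50 is the concentration reducing growth of treated cells to half that of untreated controls.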

HOP-92 = assay: Cytotoxicity against human HOP92 cells assessed as cell growth at 800 nM by sulforhodamine B assay relative to control; conditions: read-out: Activity
NCI-H522 [8] = assay: Cytotoxicity against human NCI-H522 cells assessed as cell growth at 8 uM by sulforhodamine B assay relative to control; conditions: read-out: Activity
Hs-578T = assay: Cytotoxicity against human Hs578T cells assessed as cell growth at 8 nM by sulforhodamine B assay relative to control; conditions: read-out: Activity
TK-10 = assay: Cytotoxicity against human TK10 cells assessed as cell growth at 80 nM by sulforhodamine B assay relative to control; conditions: read-out: Activity
A498 [9] = assay: Cytotoxicity against human A498 cells assessed as cell growth at 80 nM by sulforhodamine B assay relative to control; conditions: read-out: Activity; summary of the method: as §2
IGROV-1 [10] = assay: Cytotoxicity against human IGROV1 cells assessed as cell growth at 8 uM by sulforhodamine B assay relative to control; conditions: read-out: Activity
OVCAR-4 [11] = assay: Cytotoxicity against human OVCAR4 cells assessed as cell growth at 800 nM by sulforhodamine B assay relative to control; conditions: read-out: Activity
BT-549 [12] = assay: Cytotoxicity against human BT549 cells assessed as cell growth at 80 nM by sulforhodamine B assay relative to control; conditions: read-out: Activity; summary of the method: as §2
KM12 = assay: Cytotoxicity against human KM12 cells assessed as cell growth at 8 nM by sulforhodamine B assay relative to control; conditions: read-out: Activity
T47D = assay: Cytotoxicity against human T47D cells assessed as cell growth at 8 nM by sulforhodamine B assay relative to control; conditions: read-out: Activity
UACC-257 = assay: Cytotoxicity against human UACC257 cells assessed as cell growth at 800 nM by sulforhodamine B assay relative to control; conditions: read-out: Activity
HOP-62 [13] = assay: Cytotoxicity against human HOP62 cells by sulforhodamine B assay
Summary of the method: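 Run by the NCI Developmental Therapeutics Program on its 60-line human tumour cell panel using the standard procedure. Compounds went through a single-concentration prescreen first, and those active by NCI criteria went on to a five-concentration growth-inhibition test. GI50 is the concentration that cuts growth of treated cells to half that of untreated control cells.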

RXF 393 = assay: Cytotoxicity against human RXF393 cells assessed as cell growth at 8 nM by sulforhodamine B assay relative to control; conditions: read-out: Activity
A498 [14] = assay: Cytotoxicity against human A498 cells assessed as cell growth at 8 uM by sulforhodamine B assay relative to control; conditions: read-out: Activity; summary of the method: as §2
786-0 [15] = assay: Cytotoxicity against human 786-0 cells assessed as cell growth at 8 uM by sulforhodamine B assay relative to control; conditions: read-out: Activity; summary of the method: as §2
HOP-62 [16] = assay: Cytotoxicity against human HOP62 cells assessed as cell growth at 800 nM by sulforhodamine B assay relative to control; conditions: read-out: Activity
OVCAR-4 [17] = assay: Cytotoxicity against human OVCAR4 cells assessed as cell growth at 8 uM by sulforhodamine B assay relative to control; conditions: read-out: Activity
ACHN = assay: Cytotoxicity against human ACHN cells by sulforhodamine B assay; summary of the method: as §2

Structure (SMILES): C/C=C1\NC(=O)[C@H](Cc2ccccc2)NC(=O)[C@@H](C(C)C)NC(=O)[C@@H]([C@@H](C)CC)NC(=O)[C@H](NC(=O)[C@H](NC(=O)[C@H](CCCNCc2ccc(F)c(C)c2)NC(=O)[C@H]2CCCN2C(=O)[C@H](NC(=O)[C@@H](NC(=O)[C@@H](NC(=O)[C@H](NC(=O)CCCC(C)C)C(C)C)[C@@H](C)O)C(C)C)C(C)C)[C@@H](C)CC)[C@@H](C)OC(=O)[C@H](C(C)C)NC1=O
- growth at 8 µM (U-251): -96%
- growth at 80 µM (K562): -14%
- growth at 0.008 µM (SR): 90%
- growth at 0.008 µM (HCC 2998): 108%
- growth at 80 µM (SW-620 [1]): -80%
- growth at 8 µM (OVCAR-3): -94%
- growth at 0.8 µM (NCI-H522 [2]): 105%
- GI50 (SW-620 [3]): 513 nM
- LC50 (SW-620 [3]): 3310 nM
- TGI (SW-620 [3]; read-out: pTGI (converted)): 1450 nM
- GI50 (SK-MEL-28): 1100 nM
- growth at 0.08 µM (UACC-62): 104%
- GI50 (BT-549 [4]): 1230 nM
- LC50 (BT-549 [4]): 4570 nM
- TGI (BT-549 [4]; read-out: pTGI (converted)): 2340 nM
- GI50 (786-0 [5]): 1290 nM
- LC50 (786-0 [5]): 4170 nM
- TGI (786-0 [5]; read-out: pTGI (converted)): 2340 nM
- growth at 0.008 µM (RPMI-8226): 128%
- growth at 0.8 µM (NCI-H460): 104%
- GI50 (IGROV-1 [6]): 708 nM
- TGI (IGROV-1 [6]; read-out: pTGI (converted)): 1860 nM
- GI50 (NCI-H522 [7]): 2570 nM
- LC50 (NCI-H522 [7]): > 75900 nM
- TGI (NCI-H522 [7]; read-out: pTGI (converted)): 35500 nM
- growth at 80 µM (MDA-MB-435): -36%
- growth at 0.008 µM (HT-29): 100%
- growth at 0.8 µM (UO-31): 92%
- growth at 0.8 µM (NCI-H226): 98%
- GI50 (OVCAR-8): 1860 nM
- LC50 (OVCAR-8): 75900 nM
- growth at 0.8 µM (HOP-92): 92%
- growth at 8 µM (NCI-H522 [8]): 3%
- growth at 0.008 µM (Hs-578T): 102%
- growth at 0.08 µM (TK-10): 105%
- growth at 0.08 µM (A498 [9]): 108%
- growth at 8 µM (IGROV-1 [10]): -75%
- growth at 0.8 µM (OVCAR-4 [11]): 7%
- growth at 0.08 µM (BT-549 [12]): 76%
- growth at 0.008 µM (KM12): 107%
- growth at 0.008 µM (T47D): 104%
- growth at 0.8 µM (UACC-257): 88%
- GI50 (HOP-62 [13]): 1200 nM
- LC50 (HOP-62 [13]): 4370 nM
- TGI (HOP-62 [13]; read-out: pTGI (converted)): 2290 nM
- growth at 0.008 µM (RXF 393): 103%
- growth at 8 µM (A498 [14]): -92%
- growth at 8 µM (786-0 [15]): -99%
- growth at 0.8 µM (HOP-62 [16]): 87%
- growth at 8 µM (OVCAR-4 [17]): -65%
- LC50 (ACHN): 4070 nM
- GI50 (ACHN; read-out: GI50): 1120 nM
- TGI (ACHN; read-out: TGI): 2140 nM
- GI50 (ACHN; read-out: pGI50 (converted)): 1120 nM
- TGI (ACHN; read-out: pTGI (converted)): 2140 nM
